# PG9 binder = binders of HIV-1 gp120 antibody PG9, primary screen, biochemical, TR-FRET | HIV-1 gp120 / PG9 antibody interaction | AID 624416, 2012 | 360,000 compounds, 0.43% hits | TR-FRET gp120-PG9 antibody binding | inhibition, % at 6.7 µM; in the data active = inhibition above about 8.5%
# GalR3 antag = GalR3 antagonists in HEK293 cells, primary screen, cell-based, fluorescence readout. 360,000 compounds, 0.44% hits. Galanin receptor type 3 (Homo sapiens), O60755. inhibition, % at 3 µM. HEK293 GalR3-CNG cAMP membrane potential fluorescence; galR3 body fused to GalR1 C-terminus;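 active = inhibition above the screen-wide average plus 3 SD, cut at about 13% in these data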;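 also: forskolin and galanin both at EC90 stimulate the cells; cAMP rise reported by CNG channel membrane potential dye signal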
# Rev-erbA mod = modulators of Rev-erb alpha DNA binding, primary screen, biochemical, FITC-DNA, fluorescence polarization, uHTS; Nuclear receptor subfamily 1 group D member 1 (Homo sapiens), P20393; Rev-erbα–FITC-DNA binding, 90 min; activity, % at 10 µM; 370,000 compounds, 0.79% hits;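 active = activity above about 14%, limit read from the data; passing the limit was not always enough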
# Target sequence (P20393 whole entry, looked up): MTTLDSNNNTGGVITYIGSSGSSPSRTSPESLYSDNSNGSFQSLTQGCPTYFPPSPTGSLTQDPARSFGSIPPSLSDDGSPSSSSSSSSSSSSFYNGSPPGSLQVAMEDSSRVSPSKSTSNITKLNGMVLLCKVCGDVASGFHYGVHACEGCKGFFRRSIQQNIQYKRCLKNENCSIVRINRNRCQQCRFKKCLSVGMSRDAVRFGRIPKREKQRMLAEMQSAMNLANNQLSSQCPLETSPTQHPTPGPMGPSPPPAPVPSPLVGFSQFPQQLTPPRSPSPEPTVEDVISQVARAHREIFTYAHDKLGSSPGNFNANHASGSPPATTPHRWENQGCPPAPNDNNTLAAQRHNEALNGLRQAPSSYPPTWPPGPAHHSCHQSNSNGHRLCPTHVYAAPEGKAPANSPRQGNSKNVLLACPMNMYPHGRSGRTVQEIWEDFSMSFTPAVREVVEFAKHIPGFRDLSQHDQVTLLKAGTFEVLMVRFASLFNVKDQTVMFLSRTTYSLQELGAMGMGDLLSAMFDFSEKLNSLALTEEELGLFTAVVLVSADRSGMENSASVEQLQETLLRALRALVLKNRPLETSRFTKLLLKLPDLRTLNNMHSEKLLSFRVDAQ
# NR2E3 ag-1 = NR2E3 agonists in two-hybrid cells, primary screen, cell-based, luminescence, CHO-S, Gal4-NCOR/VP16-NR2E3; Photoreceptor-specific nuclear receptor (Homo sapiens), Q9Y5X4; luciferase; inhibition of corepressor binding, % at 3.98 µM; 360,000 compounds, 0.35% hits; AID 602229, 2012;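 active = inhibition above the mean of all tested compounds plus 3 SD, cut at about 70% in these data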;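 also: higher means lower luciferase signal from less NR2E3 corepressor binding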
# NR2E3 ag-2 = inhibitors of NR2E3-RetCOR corepressor binding, primary screen, NR2E3 agonist project, biochemical, TR-FRET, GST-NR2E3, biotin-RetCOR | 320,000 compounds, 0.12% hits | Photoreceptor-specific nuclear receptor (Homo sapiens), Q9Y5X4 | inhibition of corepressor binding, % at 4.78 µM | 1536-well;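 active = percent inhibition above the cutoff of mean plus 3 SD of all tested compounds, set per screening campaign, cut at about 20% in these data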
#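 Material: NR2E3–RetCOR corepressor complex / Amount: 1.35 nM GST-NR2E3 / Medium: Tris pH 7.5 / Compound: single nominal compound dose of 4.8 µM / Incubation: 5 h at 4 °C / Technique: TR-FRET, Eu(K)-anti-GST donor, streptavidin-D2 acceptor, ex 340, em 617/671 nm / Read-out basis: percent loss of FRET ratio relative to control wells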
# GalR3 antag conf = GalR3 antagonist hit confirmation, cell-based, fluorescence, triplicate. shares compounds with GalR3 antag. HEK293 GalR3 CNG cAMP biosensor, membrane potential fluorescence; galR3 fused to GalR1 carboxy tail; challenged with forskolin and galanin at EC90. inhibition, % at 3 µM. 1,600 compounds, 59% hits. AID 652245, 2013;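 active = inhibition above the primary screen's cutoff, the mean inhibition of all screened compounds plus 3 SD, cut at about 13% in these data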
# HEK-CNG parental = nonspecific cAMP agonists in parental HEK-CNG cells, counter-screen for GalR3 antagonist project, cell-based, fluorescence, high throughput; shares compounds with GalR3 antag; HEK293-CNG parental cells, cAMP membrane potential fluorescence; normalised: DMSO wells 0%, forskolin wells 100%; activation, % at 3 µM; 1,600 compounds, 10% hits; AID 652268, 2013; in the data active = activation above about 1.3%
# A number is an active result; . = inactive; / = no result shown. A selection: hits, their analogues and other compounds. The true share with any hit is near 1.8%.
SMILES,PG9 binder,GalR3 antag,Rev-erbA mod,NR2E3 ag-1,NR2E3 ag-2,GalR3 antag conf,HEK-CNG parental
Fc1cc2ncn(Cc3ccccc3)c2cc1F,.,/,.,.,.,.,.
CCC1=Nc2cc(C(=O)NCC3CCCO3)ccc2Sc2ccc(Cl)cc21 (stereo unspecified),.,16,.,.,.,.,.
COc1cc(C(=O)OCC(=O)Nc2sccc2C(N)=O)cc(OC)c1OC,.,.,.,.,.,/,/
CC(C)C(=O)NCCc1nc(-c2ccccc2)no1,.,/,.,.,.,.,.
Cc1cc2ccccn2c1C(=O)Nc1cccc(Cl)c1,.,13,.,.,.,.,.
CC1CC(=O)NN=C1c1ccc(N(C)C)c([N+](=O)[O-])c1 (stereo unspecified),.,60,.,.,.,69,.
Cc1cc2ccccn2c1C(=O)c1ccc(Cl)cc1,.,.,.,.,.,/,/
COc1ccc(OC)c(S(=O)(=O)N2CCCC(C(=O)N3CCN(Cc4ccccc4)CC3)C2)c1 (stereo unspecified),/,/,.,/,/,/,/
CC(C)Nc1nc(-c2ccccn2)nc(-c2ccccc2)c1C#N,.,.,.,.,.,/,/
COc1ccc(C2CC(c3ccc4ccccc4c3)=NN2C(=O)CN2CCC(C(N)=O)CC2)cc1 (stereo unspecified),.,14,.,.,.,.,3.0
O=C1COc2ccc(C(=O)COC(=O)c3cc(S(=O)(=O)N4CCOCC4)ccc3F)cc2N1,.,55,.,.,.,34,.
C=CCN(CC#Cc1ccccc1)CC=C,/,/,.,/,/,/,/
O=C(OC12CCCN(C1)/C(=C/c1cccnc1)C2)c1ccco1 (stereo unspecified),/,/,.,/,/,/,/
COC(=O)[C@]12C[C@H](CC(=O)NCC3CCCCC3)C(=O)N(CCC3=CCCCC3)C1=C[C@H](C(C)C)O[C@@H]2C1CC1,/,/,.,/,/,/,/
O=c1[nH]c2cc(Cl)c([N+](=O)[O-])nc2[nH]1,.,24,.,.,.,24,.
COc1ccccc1CNC(=O)[C@H](CCSC)NC(=O)[C@@H]1Cc2ccccc2CN1,.,22,.,.,.,.,.
CN(C)c1ccc(N=Nc2ccccc2C(=O)OCC(=O)Nc2ccccc2C(F)(F)F)cc1,.,.,.,.,/,/,/
O=C(CSc1nnc(-c2ccccc2)n1Cc1ccco1)Nc1ccc(OCc2ccccc2)cc1,/,/,.,/,/,/,/
C[C@H]1[C@@H](NC(=O)C2CCC2)CC[C@@]23CCCN2C(=O)CCC[C@@H]13,/,/,.,/,/,/,/
COc1ccccc1C=C1SC(=S)NC1=O,.,.,.,.,/,/,/
Nc1cc(=O)[nH]c(SCC(=O)NCC2CCCO2)n1 (stereo unspecified),.,13,.,.,.,.,.
N#Cc1c(-c2cccs2)cc(-c2cccnc2)nc1N,.,.,.,.,.,/,/
CCC[C@H]1[C@@H](NC(=O)C(c2ccccc2)c2ccccc2)CC[C@@]23CCCN2C(=O)CCC[C@@H]13,/,/,.,/,/,/,/
O=C(OCc1cc(=O)oc2cc(O)ccc12)c1cc(S(=O)(=O)N2CCOCC2)ccc1F,.,34,.,.,.,55,.
CNCC(O)c1ccc(OC(=O)C(C)(C)C)c(OC(=O)C(C)(C)C)c1 (stereo unspecified),.,55,.,.,.,63,13
SMILES,PG9 binder,GalR3 antag,Rev-erbA mod,NR2E3 ag-1,NR2E3 ag-2,GalR3 antag conf,HEK-CNG parental
Cc1cc(C)c2cc(C=O)c(Cl)nc2c1,.,15.3,.,.,.,39.7,2.7
CC(=O)OCC(=O)Nc1ccc(Cl)cc1Cl,.,19,.,.,.,.,.
O=C(Nc1ccc(F)c(Cl)c1)c1cc(C2CCCN(S(=O)(=O)c3cccc4cccnc34)C2)on1 (stereo unspecified),.,13,.,.,/,.,.
CCCNC(=O)c1ccccc1NS(=O)(=O)c1ccc(OC)c(OC)c1,.,.,.,.,.,/,/
CCN1C(=O)c2cccc3c(Cl)ccc1c23,.,.,.,.,.,/,/
CCOC(=O)[C@]12CCCC=C1N(CCCOC)C(=O)[C@@H]2CC(=O)N1CCSCC1,/,/,.,/,/,/,/
Cc1ccc(-n2c(SCC(=O)Nc3ccc4cn[nH]c4c3)nnc2-c2ccccc2)cc1,/,/,.,/,/,/,/
O=C(Nc1cccc(Br)c1)c1ccc(Cl)c(S(=O)(=O)N2CCOCC2)c1,.,88,.,.,.,100,.
CC(c1ccc(Cl)cc1)n1c(-c2ccc3ccccc3n2)n[nH]c1=S (stereo unspecified),.,13,.,.,.,.,.
O=C(COC(=O)/C=C/c1ccco1)NCc1ccco1,.,15,.,.,.,.,.
COc1cc(C(=O)NCCc2cc3c(OC)ccc(OC)c3[nH]c2=O)cc(OC)c1OC,.,14,.,.,.,15,.
O=C(c1cccnc1Cl)N1CCOCC1,.,13,.,.,.,.,.
O=C1c2cccc3cccc(c23)N1Cc1ccc(F)cc1,.,.,.,.,.,/,/
O=C(Nc1ccc(Oc2cccnc2)nc1)c1ccc(C(F)(F)F)cc1,.,77,.,.,.,61,.
CCC(=O)c1ccc(OCC(=O)O)cc1,.,/,.,.,/,.,.
Cc1ccc([N+](=O)[O-])cc1S(=O)(=O)N1CCCC1,.,/,.,.,.,.,.
CCn1ccc(C(=O)Nc2sc3c(c2C(=O)OC)CCC3)n1,.,.,.,.,/,/,/
N#C/C(=C\c1cc2c(cc1Br)OCO2)c1ccc(C(=O)O)cc1,.,17,.,.,.,.,1.2
O=C(NCCN1C(=O)C2C3C=CC(C3)C2C1=O)c1cc(Cl)cc(Cl)c1 (stereo unspecified),/,/,.,/,/,/,/
COC(CNS(=O)(=O)c1ccc(S(=O)(=O)N2CCCC2)cc1)OC,.,13,.,.,.,.,.
COc1ccc(Cn2c(=O)[nH]c3cc(C(=O)NCCCOC(C)C)ccc3c2=O)cc1,.,.,.,.,.,/,/
COc1ccc(NC(=O)COc2ccc(N(C)S(=O)(=O)c3ccc(Cl)cc3)cc2)cc1OC,.,91,.,.,.,85,.
O=C(NC1CCCCN(Cc2ccc(Cl)cc2)C1=O)c1c(F)cccc1F (stereo unspecified),/,/,.,/,/,/,/
Brc1ccc(-c2ncc(-c3ccccc3)cn2)cc1,.,/,.,.,.,.,.
